Measurements reported in the array DNA melting data of Ke et al. (doi:10.1101/2024.01.08.574731).

Assays:
[1] = folding enthalpy; higher = less favourable; fluorescence melt of hairpins on a sequencing array, two-state fit; conditions: sodium 0.088 M
Method in brief: (§1)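 Two-state fits, bootstrapped, provided melting temperature and folding enthalpy from Cy3 fluorescence normalised to pre-quench Cy3 and to control constructs. Library hairpins with annealed Cy3 and quencher oligos were imaged on a sequenced MiSeq flow cell in 50 mM Na-HEPES pH 8.0, 25 mM NaCl, at 2.5 °C intervals up to 60 °C. Four replicates were combined with inverse-variance weighting. A 9.35 °C upward shift was applied to fitted temperatures to match UV melts.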

[2] = melting temperature; fluorescence melt of hairpins on a sequencing array, two-state fit, raised by 9.35 °C to match UV melts; conditions: sodium 0.088 M
Method in brief: as §1

| Sequence | folding enthalpy [1] [kcal/mol] | Tm [2] [°C] |
| --- | --- | --- |
| GATCATATCAATGATC ((((((....)))))) | -27.9 | 48.3 |
| GCTATCGAAAGATCAGC ((((((....))).))) | -20.6 | 38.2 |
| CGTTCGGAAACGAAGACG ((((((....)))..))) | -26.2 | 34.9 |
| GCTGCGCGAAAGCACCGC ((.(.((....)).).)) | -21.4 | 41.3 |
| GATCGTGGAAACATGGTC ((.(.((....)).).)) | -20.4 | 32.7 |
| GCAGCGCGAAAGCTCAGC ((.(.((....)).).)) | -10.6 | 39.9 |
| GTTGTAGGAAACTACAAC (((((((....))))))) | -40.5 | 56.1 |
| GCGGCACCCGC ((((...)))) | -21.9 | 56.4 |
| GAGAATGGAAACATTCTC (((((((....))))))) | -40.6 | 54.7 |
| GATCCATCCTGGATC ((((((...)))))) | -43 | 52.7 |
| GGGTGTACGAAAGTACCC (((..(((....)))))) | -23.1 | 53.3 |
| GCGTCGCGAAAGCGCTGC ((..(((....)))..)) | -16.3 | 50.2 |
| GTCGACGAAAGTCCCGAC ((((((....)))..))) | -16.1 | 34 |
| GTGTGCGAAAGCAATCAC ((((((....)))..))) | -16.1 | 39.9 |
| GCGTATTGACGC ((((....)))) | -13.1 | 52.9 |
| GCCTTCGAAAGAATAGGC ((((((....)))..))) | -28.8 | 44.8 |
| GGCTACGAAAGTATAGCC ((((((....)))..))) | -25.1 | 49.9 |
| CGACGCGGAAACGCTCG (((.(((....)))))) | -21.8 | 49.3 |
| GGAGCCGAAAGGCGTTCC ((((((....)))..))) | -10.1 | 40 |
| GTTATCGAAAGATAAAAC ((((((....)))..))) | -9.3 | 26.5 |
| GTGGGTCGAAAGACACAC (((.(((....))).))) | -47 | 63.5 |
| CCCAAGAAATTGGG (((((....))))) | -17.3 | 45.3 |
| GATCTTTTAAAGATC ((((((...)))))) | -30.9 | 43.8 |

| Sequence | folding enthalpy [1] [kcal/mol] | Tm [2] [°C] |
| --- | --- | --- |
| GCGGGACTCCGC ((((....)))) | -27.3 | 67.7 |
| GTCTACGAAAGTAGTGAC ((((((....)))..))) | -14.3 | 33.4 |
| GTAAGCGGAAACGTTTAC ((((.((....)).)))) | -28.2 | 43 |
| GTTTATGCGAAAGCAAAC (((..(((....)))))) | -8.45 | 28.1 |
| CGGTCCCGGAAACGGCCG (((..(((....)))))) | -21.1 | 41.3 |
| GGCTCCCGAAAGGGCGCC (((.(((....))).))) | -33.6 | 62.6 |
| GATCCATCTATGGATC ((((((....)))))) | -39.3 | 55.8 |
| GTTACCCGAAAGGGAAAC (((.(((....))).))) | -21.6 | 48.6 |
| GCCCTGCGAAAGCATGGC (((.(((....))).))) | -48.3 | 56.3 |
| GGGCCCACGAAAGTGCCC (((..(((....)))))) | -18.8 | 50.4 |
| GATCAGTAGTCTGATC ((((((....)))))) | -37 | 50.2 |
| GATCAGTTAGCTGATC ((((((....)))))) | -40.2 | 53.1 |
| GCACCAGCGAAAGCTTGC (((..(((....)))))) | -11.8 | 38.1 |
| GCCAGGCGAAAGCATTGC ((.(.((....)).).)) | -13.1 | 35.7 |
| GCAGCGCGAAAGCTTTGC (((..((....))..))) | -16.7 | 37.4 |
| GGATGAGGAAACCCATCC (((((.(....).))))) | -30.3 | 44.6 |
| GAGGGCGAAAGCCGCTC ((((((....))).))) | -13 | 54.5 |
| GACCACGAAAGTGACGTC ((((((....)))..))) | -16.5 | 37.5 |
| GCTATGCGAAAGCTCAGC (((..((....))..))) | -19.1 | 36.2 |
| GGTCAACGAAAGTTCACC (((.(((....))).))) | -22.3 | 35.1 |
| CGGTTGCGGAAACGCCCG (((..(((....)))))) | -22.3 | 46.5 |
| GCGCACGAAAGTGAACGC ((((((....)))..))) | -31.2 | 54.5 |
| GCTTGGGGAAACTCAGGC ((.((.(....).)).)) | -18.2 | 36.6 |

| Sequence | folding enthalpy [1] [kcal/mol] | Tm [2] [°C] |
| --- | --- | --- |
| GATCATACTTATGATC ((((((....)))))) | -37 | 48.5 |
| GAGGACGAAAGTCCCCTC ((((((....)))..))) | -10.3 | 42.7 |
| GAACACGAAAGTGAATTC ((((((....)))..))) | -13.3 | 25.1 |
| GTAGGTCGAAAGACATAC (((.(((....))).))) | -29.7 | 51.9 |
| GAAACCGAAAGGTGATTC ((((((....)))..))) | -22.4 | 41.6 |
| GACCCGCGAAAGCGTGTC (((.(((....))).))) | -24 | 52.6 |
| GGGCGTGGAAACGCGCCC (((((.(....).))))) | -22.5 | 68.3 |
| GCCGTCTCGAAAGAGGGC (((..(((....)))))) | -24.9 | 50.6 |
| GGACAAACGAAAGTTTCC (((..(((....)))))) | -9.9 | 25.4 |
| GACGTCCGAAAGGAGGTC (((.(((....))).))) | -30.9 | 58.3 |
| GTACACGGAAACATGTAC (((((.(....).))))) | -28.3 | 34.2 |
| GTCTGTCGAAAGACTGAC (((.(((....))).))) | -39.4 | 54.4 |
| GTGTTTGGAAACAGACAC ((((.((....)).)))) | -36 | 44.1 |
| GCGGAGTCCGC ((((...)))) | -25.6 | 52.4 |
| GTCCCCGGAAACGAGGAC ((((.((....)).)))) | -32.1 | 48 |
| GAAGGGCGAAAGCCTTC (((.(((....)))))) | -14.3 | 50.8 |
| GTAGGCGAAAGCCAATAC ((((((....)))..))) | -9.29 | 33.6 |
| GCGGCCGAAAGGCAACGC ((((((....)))..))) | -19.1 | 64.3 |
| GGCATCGGAAACGGTGTC (.((.((....)).)).) | -25.7 | 44.8 |
| GTCAGAGGAAACTCTGAC (((((((....))))))) | -37.9 | 61.7 |
| GTGGAAGGAAACTTCCGC (.(((((....))))).) | -24.1 | 51.1 |
| GGCCTCGAAAGAGATGCC ((((((....)))..))) | -24.1 | 46.8 |
| GTCCGAGGAAACTCAGAC (((.(((....))).))) | -21.4 | 35.9 |

| Sequence | folding enthalpy [1] [kcal/mol] | Tm [2] [°C] |
| --- | --- | --- |
| GGATGTGGAAACACATTC (.(((((....))))).) | -25.7 | 47.6 |
| GATCTCGGAAGAGATC ((((((....)))))) | -37.4 | 63.6 |
| GATCTGATCGCAGATC ((((((....)))))) | -11.2 | 42.3 |
| GGGTCCGAAAGGATTCCC ((((((....)))..))) | -22.2 | 44.1 |
| GACGTGGGAAACCACACC (..((((....))))..) | -11.9 | 25.5 |
| GCTGACGAAAGTCAAAGC ((((((....)))..))) | -17.9 | 48.7 |
| GATCTAACCATAGATC ((((((....)))))) | -31.7 | 38.2 |
| GTATTTCGAAAGAATAC (((.(((....)))))) | -14.1 | 31.1 |
| GTGTACGAAAGTATACAC ((((((....)))..))) | -22 | 44.9 |
| GATTATGGAAACATGATC (((.(((....))).))) | -32.8 | 35.5 |
| GTCAAAACGAAAGTTGAC (((..(((....)))))) | -24.4 | 40.5 |
| GGAACACCGAAAGGTTCC (((..(((....)))))) | -18.4 | 42.2 |
| CGCCACCGGAAACGGGCG (((..(((....)))))) | -26.2 | 49.3 |
| GGTTGAGGAAACCCAACC (((((.(....).))))) | -39.4 | 45.2 |
| GGCATTCGAAAGAAGGCC (((.(((....))).))) | -41.7 | 60.4 |
| GATCGTGATAACGATC ((((((....)))))) | -40.2 | 63.6 |
| GCAGCCGAAAGGCGTTGC ((((((....)))..))) | -13.8 | 53.3 |
| GGCACCGAAAGGTCCGCC ((((((....)))..))) | -20.4 | 55.2 |
| GACTTGGGAAACTAGGTC (((.(.(....).).))) | -9.69 | 25.4 |
| GTGGGTGAAAACCCAC ((((((....)))))) | -28.1 | 67.3 |
| GAAGCCGAAAGGCCGTTC ((((((....)))..))) | -6.55 | 26.6 |
| GATCCCCCAAGGGATC ((((((....)))))) | -38.6 | 61.2 |
| GATCCCTGGCGGGATC ((((((....)))))) | -37.2 | 59.1 |
